S1P3 agonist: agonists of human S1P3 receptor; activation, % at 4.5 µM; S1P3 NFAT-BLA reporter cells, agonism, FRET ratio; relative to 1 µM S1P, basal subtracted; actives 0.1% (n = 60,000); Q99500;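 active = activation above the screen-wide mean plus 3 SD, cut at about 4.5% in these data, passing the limit was not always enough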
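material = human S1P3 NFAT-BLA reporter CHO cells | schedule = 4 h compound at 37 °C, 2 h substrate at RT | measured by = fluorescent BLA substrate, ex 405 nm, em 460/535 nm ratio | controls = 1 µM S1P reference | replication = primary once, confirmation triplicate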
M1 antagonist: antagonists of rat M1 muscarinic receptor; AID 628; CHO-M1 cells, Fluo-4 calcium, ACh EC80 antagonist mode; stronger effect = lower value; actives 3.4% (n = 64,000); B-score at 10 µM;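 active = calcium fluorescence response, raw or row-and-column corrected B-score, differing from the plate sample mean either way at a set confidence level, mostly lower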
S1P1 ag pot: agonists and agonism potentiators of human S1P1 receptor. P21453. S1P1 CRE-bla cells, forskolin, beta-lactamase FRET, potentiator mode; S1P1 agonist co-added at EC20, 2 nM; 100% = saturating reference agonist, 0% = basal. activation, % at 9.5 µM. actives 0.57% (n = 56,000). AID 449;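 active = activation above a cutoff set at the mean activation of all tested compounds plus 3 SD, cut at about 54% in these data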;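 note: forskolin at 4 µM as EC80 and the EC20 agonist is SEW2871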
D1 mod: allosterically modulates the human D1 dopamine receptor; AID 641; B-score at 10 µM; actives 5.9% (n = 58,000); P21728; HEK293 D1, CRE-luciferase, dopamine EC30 potentiation; actives deviate in either direction;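 active = luminescence count or its row- and column-corrected plate score outside the 99.7% band of the plate's sample wells, on either side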
Target sequence (P21728 whole entry, looked up): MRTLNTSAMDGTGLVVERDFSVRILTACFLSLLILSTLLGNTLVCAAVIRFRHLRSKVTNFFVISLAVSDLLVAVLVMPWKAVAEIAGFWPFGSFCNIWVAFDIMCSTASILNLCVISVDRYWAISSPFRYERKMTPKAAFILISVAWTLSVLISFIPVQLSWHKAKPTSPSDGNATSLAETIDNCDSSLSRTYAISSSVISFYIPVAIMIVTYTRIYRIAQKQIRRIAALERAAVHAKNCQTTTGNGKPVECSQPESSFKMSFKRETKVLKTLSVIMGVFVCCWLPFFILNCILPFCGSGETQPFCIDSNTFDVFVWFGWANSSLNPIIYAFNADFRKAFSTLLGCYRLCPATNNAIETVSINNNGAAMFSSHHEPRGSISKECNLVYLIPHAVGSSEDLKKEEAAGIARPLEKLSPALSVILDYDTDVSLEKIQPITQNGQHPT
M1 agonist: agonists of M1 muscarinic receptor. CHO-M1 cells, Fluo-4 calcium fluorescence, agonist mode; stronger effect = higher value. B-score at 10 µM. actives 3% (n = 64,000). AID 626;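 active = fluorescence rise, raw or as B-score row- and column-corrected plate score, outside the 99.7% band of its plate's samples, either direction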
Large screens that a line does not name were inactive. In the library only some 11% were active in any assay of this set; here they are far more common.

N#Cc1ccc(NC(=O)c2cc3cc4c5c(c3oc2=N)CCCN5CCC4)cc1	M1 agonist 166
CCC(C)C(NC(=O)c1ccccc1NC(=O)c1ccc(OC)cc1)C(=O)NCc1ccco1 (stereo not given)	D1 mod -4.7
c1ccc(-c2nc3cc(Cc4ccc5oc(-c6ccccn6)nc5c4)ccc3o2)nc1	none
CCOc1ncccc1C(=O)OCC(=O)NCCc1ccc(OC)cc1	none
CCCCn1c(=NC(C)=O)c(C#N)cc2c(=O)n3cccc(C)c3nc21	M1 agonist 21
O=C(Nc1ccn(-c2ccccc2)n1)c1ccc(S(=O)(=O)N2CCCCCC2)cc1	none
CCOC(=O)N1CCN(c2c(NCCN3CCN(Cc4ccccc4)CC3)c(=O)c2=O)CC1	none
Cn1nc(CC(=O)Nc2ccc(N3CCN(C(=O)OC(C)(C)C)CC3)cc2)c2ccccc2c1=O	S1P1 ag pot 84.4
CCOc1ccc(OCc2cccc(C(=O)N3CCOCC3)c2)cc1	D1 mod -6.7
CCOc1cc2[nH]c(=O)n(CCCCC(=O)NC3CCCCC3)c(=O)c2cc1OCC	none
Cc1cc(C)cc(C(=O)/C=C2\NC(=O)CS2)c1	D1 mod -1.8
Cn1c(C(=O)NCCCN2CCN(c3ccccc3F)CC2)cc2c(=O)n(C)c3ccccc3c21	D1 mod -2.59
CCOC(=O)c1cc2c(=O)n3cccc(C)c3nc2n(Cc2ccccc2Cl)c1=N	none
Cc1onc(-c2ccccc2)c1C(=O)Nc1ccc2c(c1)OCCO2	none
CC1=C(C(=O)OCc2ccccc2)C(c2ccccc2OC(F)F)NC(=O)N1 (stereo not given)	none (no result: D1 mod)
O=C(CN1CCOCC1)NCc1ccccc1	none
CCCCn1nnnc1SCC(=O)c1ccc(C)c(C)c1	S1P1 ag pot 84
CC1CCCN(c2ncnc3c2cnn3-c2ccccc2)C1 (stereo not given)	D1 mod -7.59
CC(=O)Nc1c(-c2ccccc2)nc2ncccn12	none
CCSC1=C(C#N)C(c2cccc(O)c2)CC(=O)N1 (stereo not given)	none
CCOC(=O)Nc1ccc2c(c1)N(C(=O)OC)c1ccccc1CC2	none
O=c1cc(N2CCN(c3ccccc3F)CC2)[nH]c(=O)n1-c1ccc(Br)cc1	M1 agonist -2.6
O=C(CN1CCC(O)(c2ccc3c(c2)OCO3)CC1)OC1CCCCC1	none
CC(=O)Oc1ccc(N2C(=O)C3C(C2=O)C2(C)C=CC3(C)O2)cc1 (stereo not given)	S1P1 ag pot 134.7 (no result: M1 antagonist, M1 agonist)
Cc1ccc(-n2ncc3c(N4CCCC(C)C4)ncnc32)c(C)c1 (stereo not given)	S1P1 ag pot 73.3
O=C(CCn1c(=O)oc2ccccc21)NCc1cccs1	none
CCOC(=O)c1sc2nc(NC(=O)C3CCCCC3)sc2c1C	S1P1 ag pot 74
O=C(Cn1ccc2ccccc2c1=O)NCCC(=O)NC1CCN(Cc2ccccc2)CC1	none
Cn1c(=O)c2c(nc(NCc3ccccc3)n2C)n(C)c1=O	none
CCOc1ccccc1CN(CCc1ccc2c(c1)OCO2)Cc1ccccn1	none
Cc1csc2nc(CNS(=O)(=O)c3ccc4c(c3)OCCO4)cn12	none
COc1ccccc1-n1c(SCC(N)=O)nnc1-c1ccccc1	none
CC(C)CC1N=C2c3ccccc3N=C(SCc3cc(=O)n4ccccc4n3)N2C1=O (stereo not given)	none (no result: M1 antagonist, D1 mod, M1 agonist)
CCOC(=O)c1c(N)sc(C(=O)Nc2ccc3c(c2)OCO3)c1C	D1 mod -4.37 (no result: S1P1 ag pot)
COc1ccccc1OCC(O)Cn1c(=N)n(Cc2ccccc2)c2ccccc21 (stereo not given)	D1 mod -4.7 (no result: S1P3 agonist, S1P1 ag pot)
CCOC(=O)c1cn[nH]c1N	none
OC(CN1C2=NCCN2c2ccccc21)c1ccc(Br)cc1 (stereo not given)	D1 mod -5
CCOC(=O)c1c(NC(=O)CN2CCOCC2)sc2c1CCCC2	none
COC(=O)c1ccc(C2C(C(=O)OC(C)C)=C(C)N=C3SCCC(=O)N32)cc1 (stereo not given)	none
Cc1cc(C)n(S(=O)(=O)/C=C/c2ccccc2)n1	none (no result: D1 mod)
Cc1cccc(C)c1NC(=O)Cn1c(=O)n(CCCC(=O)NCc2ccco2)c(=O)c2sccc21	none
CC(CN1CCCC(C(N)=O)C1)c1ccccc1 (stereo not given)	D1 mod -3.4
CCN(CC)c1ccc2c(Cl)c(Br)c(=O)oc2c1	M1 agonist 38
O=C(Cn1nnc(-c2ccccc2F)n1)Nc1ccc(C(=O)N2CCOCC2)cc1	none
c1cc(-c2nc3cc(Oc4ccc5oc(-c6ccncc6)nc5c4)ccc3o2)ccn1	none
Cc1nc2ccccc2c2oc(C(=O)NCc3ccccn3)cc12	D1 mod -3.67
COC(=O)c1ccccc1NC(=O)CC(NCc1ccccc1)C(=O)O (stereo not given)	D1 mod 2.38 (no result: S1P1 ag pot)
Nc1c(N2CCOCC2)cc(Cl)c2nonc12	D1 mod -4.83
COc1cccc(C2NC(=O)NC(O)(C(F)(F)F)C2C(=O)c2cccnc2)c1OC (stereo not given)	none (no result: S1P1 ag pot)
Cn1c(=O)n(Cc2ccccc2)c2ccccc21	none
C=C(C)CSc1nnc([C@@H]2CCCN2C(=O)OC(C)(C)C)o1	none
Cc1nn(CC(N)=O)c(=O)c2ccccc12	none (no result: D1 mod)
COC(=O)CCn1nnc(-c2cccs2)n1	M1 antagonist 1.7
Cc1nc2sc(-c3ccccc3)cc2c(=O)n1-n1cccc1	S1P1 ag pot 60
O=C(CNC(=O)c1cccs1)NCCN1CCN(c2ccccc2F)CC1	D1 mod -3.6
Cc1cc(C(=O)COC(=O)c2ccc3c(c2)OCO3)c(C)n1Cc1cccs1	none
Cc1cccc(NC(=O)Cn2nnc(-c3cccs3)n2)c1C	none
CCCCOC(=O)C1=C(C)Nc2ncnn2C1c1cccc(OC)c1OC (stereo not given)	none
Cc1cccc(-n2ncc3c(N4CCC5(CC4)OCCO5)ncnc32)c1	none
Cc1ccc(C(=O)Nc2nc(COc3ccccc3)cs2)s1	S1P1 ag pot 98
CCOc1ccc(-n2cc(C(=O)Nc3cccc(C)n3)c3cc(OC)c(OC)cc3c2=O)cc1	M1 agonist 7.6
CN(C)CCn1c(C(=O)Nc2ccccc2)cc2ccccc21	D1 mod -2.7
COC(=O)c1ccccc1NC(=O)C1CCCN(S(C)(=O)=O)C1 (stereo not given)	none
O=C(c1ccccc1)C1C(=O)c2ccccc2C1=O	none
COC(=O)CCn1nnc(-c2ccc(C(C)C)cc2)n1	D1 mod -2.5
O=S(=O)(c1ccccc1)c1nc(-c2ccco2)oc1NCCCn1ccnc1	none
O=C(CSc1ncccn1)Nc1ccccc1	M1 antagonist 1.86 (no result: D1 mod)
Nc1ccc(C2CCCc3nonc32)c2nonc12 (stereo not given)	D1 mod -2.8 (no result: M1 antagonist, M1 agonist)
O=C(NCCN1CCOCC1)NC1(C(F)(F)F)Oc2ccc(Cl)cc2O1 (stereo not given)	none
O=C1c2ccccc2C(=O)C1c1ccncc1	D1 mod -3.5
CC1C2C(C)N(C)C(=O)N(C)C2N(C)C(=O)N1C (stereo not given)	none
C=CCOn1c(=O)c(C)[n+]([O-])c2ccccc21	none (no result: S1P1 ag pot)
O=C(Nc1cccnc1N1CCOCC1)c1cc2ccccc2oc1=O	D1 mod 4.25 (no result: S1P3 agonist, S1P1 ag pot)
